Source: ChEMBL document CHEMBL5357066, “Development of Novel Membrane Disrupting Lipoguanidine Compounds Sensitizing Gram-Negative Bacteria to Antibiotics” (ACS Med Chem Lett, 2024)
Calls of active or inactive are those of the source. The calls are words filed in the database; no cut-off is given here.

Legend:
Pseudomonas aeruginosa [1] = assay: Synergistic antibacterial activity against Pseudomonas aeruginosa PAO1 assessed as fold change in novobiocin MIC at <=0.25 times MIC incubated for overnight by microbroth dilution checkerboard assay relative to novobiocin alone; assay type: functional
How it was run: (§1)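 Checkerboard microdilution in Tryptic Soy Broth, run like the MIC assay. Overnight TSB cultures were back-diluted to OD 0.01 and added 1:1 to the combined two-fold series of both agents, then incubated overnight at 37 °C. Growth/no-growth was called at <0.1 OD600. MICs alone were read on the same plates. FIC index came from the most synergistic well; three independent repeats, mean ± SD.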

Pseudomonas aeruginosa [2] = assay: Synergistic antibacterial activity against Pseudomonas aeruginosa PAO1 assessed as bacterial growth inhibition incubated for overnight in presence of […] by microbroth dilution method relative to control; assay type: functional
How it was run: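 Fixed-concentration combination MIC in TSB. The first agent was set in a two-fold dilution series (100 µL/well), then 50 µL/well of the second agent at a fixed concentration was added; PMBN was fixed at 30 µg/mL. Bacteria at OD 0.02 (50 µL) went into 150 µL of compounds, overnight at 37 °C. MIC was the lowest concentration without visible growth (<0.1 OD600).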

Escherichia coli [3] = assay: Synergistic antibacterial activity against Escherichia coli NCTC 12923 assessed as fold change in novobiocin MIC at <=0.25 times MIC incubated for overnight by microbroth dilution checkerboard assay relative to novobiocin alone; assay type: functional
How it was run: (§2)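 Checkerboard microdilution under MIC conditions (TSB, overnight, 37 °C). Two-fold series of each agent were combined on one plate before bacteria were added, and single-agent MICs were measured on the same plate. FIC = sum of combination MIC/alone MIC for each agent, taken from the most synergistic well. Three independent repeats, mean ± SD. ≤0.5 was taken as strong synergy and 0.5–<1 as weak.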

Escherichia coli [4] = assay: Synergistic antibacterial activity against Escherichia coli NCTC 12923 assessed as bacterial growth inhibition incubated for overnight in presence of PBMN by microbroth dilution method relative to control; assay type: functional
How it was run: (§3)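 Adapted broth microdilution in TSB. The test compound was in a 2-fold dilution series, with PMBN added at a fixed 30 µg/mL. Bacteria at OD 0.02 were added, and plates were incubated overnight at 37 °C. Growth/no growth was read as for the MIC (<0.1 OD600).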

Klebsiella pneumoniae [5] = assay: Synergistic antibacterial activity against Klebsiella pneumoniae NCTC 13368 assessed as fold change in novobiocin MIC at <=0.25 times MIC incubated for overnight by microbroth dilution checkerboard assay relative to novobiocin alone; assay type: functional; how it was run: as §2
Escherichia coli [6] = assay: Synergistic antibacterial activity against Escherichia coli NCTC 12923 assessed as novobiocin MIC at <=0.25 times MIC incubated for overnight by microbroth dilution checkerboard assay; assay type: functional; how it was run: as §2
Acinetobacter baumannii [7] = assay: Synergistic antibacterial activity against Acinetobacter baumannii AYE assessed as fold change in novobiocin MIC at <=0.25 times MIC incubated for overnight by microbroth dilution checkerboard assay relative to novobiocin alone; assay type: functional; how it was run: as §2
Klebsiella pneumoniae [8] = assay: Synergistic antibacterial activity against Klebsiella pneumoniae NCTC 13368 assessed as bacterial growth inhibition incubated for overnight in presence of PBMN by microbroth dilution method relative to control; assay type: functional; how it was run: as §3
Erythrocyte = assay: Hemolytic activity in human Red blood cells at 512 microg/ml measured after 1 hrs by absorbance based assay; assay type: toxicity, cell-based; conditions: dose 512 µg/ml
How it was run: (§4)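 Titrations in PBS were incubated with freshly collected human red blood cells for 1 h at 37 °C. Controls were 0.1% Triton-X-100 (full lysis) and PBS alone (no lysis). After centrifugation, supernatant OD550 was read. % haemolysis = (AP−AB)/(AC−AB)×100. Data are means and standard error of three biological replicates.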

Klebsiella pneumoniae [9] = assay: Synergistic antibacterial activity against Klebsiella pneumoniae M6 assessed as fold change in novobiocin MIC at <=0.25 times MIC incubated for overnight by microbroth dilution checkerboard assay relative to novobiocin alone; assay type: functional; how it was run: as §2
Pseudomonas aeruginosa [10] = assay: Synergistic antibacterial activity against Pseudomonas aeruginosa NCTC 13437 assessed as fold change in novobiocin MIC at <=0.25 times MIC incubated for overnight by microbroth dilution checkerboard assay relative to novobiocin alone; assay type: functional; how it was run: as §2
Acinetobacter baumannii [11] = assay: Synergistic antibacterial activity against Acinetobacter baumannii ATCC 17978 assessed as fold change in novobiocin MIC at <=0.25 times MIC incubated for overnight by microbroth dilution checkerboard assay relative to novobiocin alone; assay type: functional; how it was run: as §2
Klebsiella pneumoniae [12] = assay: Synergistic antibacterial activity against Klebsiella pneumoniae M6 assessed as bacterial growth inhibition incubated for overnight in presence of PBMN by microbroth dilution method relative to control; assay type: functional; how it was run: as §3
Pseudomonas aeruginosa [13] = assay: Synergistic antibacterial activity against Pseudomonas aeruginosa NCTC 13437 assessed as novobiocin MIC at <=0.25 times MIC incubated for overnight by microbroth dilution checkerboard assay; assay type: functional; how it was run: as §1
Acinetobacter baumannii [14] = assay: Synergistic antibacterial activity against Acinetobacter baumannii ATCC 17978 assessed as bacterial growth inhibition incubated for overnight in presence of PBMN by microbroth dilution method relative to control; assay type: functional; how it was run: as §3
Klebsiella pneumoniae [15] = assay: Synergistic antibacterial activity against […] Klebsiella pneumoniae NCTC 13368 assessed as novobiocin MIC at <=0.25 times MIC incubated for overnight by microbroth dilution checkerboard assay; assay type: functional
How it was run: (§5)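 Checkerboard run under the MIC conditions (TSB, overnight, 37 °C). Antibiotic and lipoguanidine 2-fold series were combined on one plate before bacteria were added. Growth/no-growth was scored as for the MIC (<0.1 OD600). Single-agent MICs were measured on the same plates. Three independent repeats were done.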

Acinetobacter baumannii [16] = assay: Synergistic antibacterial activity against Acinetobacter baumannii AYE assessed as bacterial growth inhibition incubated for overnight in presence of PBMN by microbroth dilution method relative to control; assay type: functional; how it was run: as §3
Klebsiella pneumoniae [17] = assay: Synergistic antibacterial activity against […] Klebsiella pneumoniae M6 assessed as novobiocin MIC at <=0.25 times MIC incubated for overnight by microbroth dilution checkerboard assay; assay type: functional; how it was run: as §5
Pseudomonas aeruginosa [18] = assay: Synergistic antibacterial activity against Pseudomonas aeruginosa NCTC 13437 assessed as bacterial growth inhibition incubated for overnight in presence of PBMN by microbroth dilution method relative to control; assay type: functional; how it was run: as §3
Acinetobacter baumannii [19] = assay: Synergistic antibacterial activity against Acinetobacter baumannii AYE assessed as novobiocin MIC at <=0.25 times MIC incubated for overnight by microbroth dilution checkerboard assay; assay type: functional; how it was run: as §2
[20] = Hemolytic activity in human Red blood cells at 512 microg/ml measured after 1 hrs by absorbance based assay relative to control; assay type: toxicity, cell-based, Erythrocyte; conditions: red blood cells (erythrocytes), at 512 µg/mL, read-out: Activity; how it was run: as §4
Pseudomonas aeruginosa [21] = assay: Potentiation of doxycycline induced antibacterial activity against Pseudomonas aeruginosa NCTC 13437; assay type: functional, organism-based
Pseudomonas aeruginosa [22] = assay: Synergistic antibacterial activity against Pseudomonas aeruginosa PAO1 assessed as reduction in rifampicin MIC at 8 to 32 microg/ml incubated for overnight by microbroth dilution checkerboard assay; assay type: functional, organism-based; conditions: dose 8-32 µg/ml
How it was run: (§6)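 Broth microdilution in Tryptic Soy Broth, with rifampicin in a 2-fold dilution series combined with the second agent. Bacteria were grown overnight in TSB, back-diluted, then incubated with the compounds overnight at 37 °C. MIC was taken as the lowest concentration with no visible growth (<0.1 OD600).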

Pseudomonas aeruginosa [23] = assay: Synergistic antibacterial activity against Pseudomonas aeruginosa NCTC 13437 assessed as reduction in rifampicin MIC at 8 to 32 microg/ml incubated for overnight by microbroth dilution checkerboard assay; assay type: functional, organism-based; conditions: dose 8-32 µg/ml; how it was run: as §6

| SMILES | fold change (FC) (Pseudomonas aeruginosa [1]) | inhibition (INH) (Pseudomonas aeruginosa [2]) [%] | fold change (FC) (Escherichia coli [3]) | inhibition (INH) (Escherichia coli [4]) [%] | fold change (FC) (Klebsiella pneumoniae [5]) | MIC (Escherichia coli [6]) [µg/mL] | fold change (FC) (Acinetobacter baumannii [7]) | inhibition (INH) (Klebsiella pneumoniae [8]) [%] | Activity (Erythrocyte) | fold change (FC) (Klebsiella pneumoniae [9]) | fold change (FC) (Pseudomonas aeruginosa [10]) | fold change (FC) (Acinetobacter baumannii [11]) | inhibition (INH) (Klebsiella pneumoniae [12]) [%] | MIC (Pseudomonas aeruginosa [13]) [µg/mL] | inhibition (INH) (Acinetobacter baumannii [14]) [%] | MIC (Klebsiella pneumoniae [15]) [µg/mL] | inhibition (INH) (Acinetobacter baumannii [16]) [%] | MIC (Klebsiella pneumoniae [17]) [µg/mL] | inhibition (INH) (Pseudomonas aeruginosa [18]) [%] | MIC (Acinetobacter baumannii [19]) [µg/mL] | also measured |
| --- | --- | --- | --- | --- | --- | --- | --- | --- | --- | --- | --- | --- | --- | --- | --- | --- | --- | --- | --- | --- | --- |
| CCCCCCCC/C=C\CCCCCCCCNC(=N)NCCCCN | 0 | <20 | 0 | <20 | 0 | > 128 | >=4 | <20 | Toxic | >=4 | 0 | >=4 | <20 | > 128 | <20 | > 128 | <20 | 16 | <20 | ≤ 0.125 |  |
| CCCCCCCCCCCCNC(=N)NCCCCN |  | <20 |  | <20 |  |  |  | <20 | Toxic |  |  |  | <20 |  | <20 |  | <20 |  | <20 |  |  |
| CCCCCCCC/C=C\CCCCCCCCNC(=N)NCCCCNC(=N)N | 0 | <20 | >=4 | <20 | 0 | 4 | 0 | <20 | Toxic | >=4 | 0 | >=4 | <20 | > 128 | <20 | > 128 | <20 | 1 | <20 | ≤ 0.125 |  |
| CCCCCCCCCCNC(=N)NCCCCN | >=4 | <20 | >=4 | <20 | >=4 | 0.5 | >=4 | <20 |  | >=4 | >=4 | >=4 | <20 | 8 | <20 | 16 | <20 | 4 | <20 | ≤ 0.125 | hemolysis at 1 h, 512 microg/ml [20]: 8.2%; Activity (Pseudomonas aeruginosa [21]): Active; Activity (Pseudomonas aeruginosa [22]): Active; Activity (Pseudomonas aeruginosa [23]): Active |
| CCCCC/C=C\C/C=C\CCCCCCCCNC(=N)NCCCCN | 0 |  | 0 |  | 0 | > 128 | >=4 |  | Toxic | 0 | 0 | 0 |  | > 128 |  | > 128 |  | 64 |  | 1 | hemolysis at 1 h, 512 microg/ml [20]: 100% |
| CC/C=C\C/C=C\C/C=C\CCCCCCCCNC(=N)NCCCCN | 0 |  | 0 |  | 0 | 32 | >=4 |  | Toxic | >=4 | 0 | >=4 |  | > 128 |  | > 128 |  | 8 |  | ≤ 0.125 |  |
